Measured values reported in ChEMBL document CHEMBL3739416, “Discovery of a marine-derived bis-indole alkaloid fascaplysin, as a new class of potent P-glycoprotein inducer and establishment of its structure-activity relationship” (Eur J Med Chem, 2016).
Active and inactive are the calls of the source. No cut-off for these calls is given here.

Tests used:
LS180 [1] = test: Induction of P-glycoprotein in human LS180 cells assessed as accumulation of intracellular rhodamine-123 at 5 uM after 48 hrs by fluorescence assay; type: cell-based
Outline: (§1)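 LS-180 colorectal cells, seeded at 2 × 10⁴ per well, were grown 24 h and then exposed to compound for 48 h, with 0.1% final DMSO. Rifampicin at 10 µM served as the reference inducer. Cells were held in HANKS buffer for 40 min, then loaded with Rh123 for 90 min and washed four times in cold PBS. Lysis was 1 h in 0.1% Triton X-100/0.2 N NaOH. Read-out was intracellular Rh123 per total protein, expressed as % of untreated control. Values are the mean ± SD of three experiments.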

LS180 [2] = test: Induction of P-glycoprotein in human LS180 cells assessed as accumulation of intracellular rhodamine-123 at 1 uM after 48 hrs by fluorescence assay relative to control; type: cell-based; outline: as §1
[3] = Cytotoxicity against human LS180 cells assessed as cell viability at 10 uM after 48 hrs by MTT assay relative to control; type: cell-based; details: read-out: Activity
Outline: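 LS-180 cells were seeded at 1 × 10⁴ per well, allowed 24 h, then treated with compound. MTT dye was added 4 h before the end. Formazan was dissolved in DMSO and absorbance read at 570 nm. Viability was expressed relative to the untreated control, taken as 100%.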

LS180 [4] = test: Induction of P-glycoprotein in human LS180 cells assessed as accumulation of intracellular rhodamine-123 at 10 uM after 48 hrs by fluorescence assay relative to control; type: cell-based; outline: as §1
LS180 [5] = test: Induction of P-glycoprotein in human LS180 cells assessed as accumulation of intracellular rhodamine-123 at 125 nM after 48 hrs by fluorescence assay relative to control; type: cell-based; outline: as §1
LS180 [6] = test: Induction of P-glycoprotein in human LS180 cells assessed as accumulation of intracellular rhodamine-123 at 62.5 nM after 48 hrs by fluorescence assay relative to control; type: cell-based; outline: as §1
LS180 [7] = test: Induction of P-glycoprotein in human LS180 cells assessed as accumulation of intracellular rhodamine-123 at 500 nM after 48 hrs by fluorescence assay relative to control; type: cell-based; outline: as §1
LS180 [8] = test: Induction of P-glycoprotein in human LS180 cells assessed as accumulation of intracellular rhodamine-123 at 250 nM after 48 hrs by fluorescence assay relative to control; type: cell-based; outline: as §1
[9] = Thermodynamic aqueous solubility of the compound in phosphate buffer saline; type: physicochemical; details: read-out: Therm_solubility
[10] = Cytotoxicity against HGF cells assessed as cell viability after 48 hrs by MTT assay; type: cell-based; details: Homo sapiens
Outline: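 Normal human gingival fibroblasts grown in MEM with 1% non-essential amino acids, 10% FCS, penicillin G and streptomycin at 37 °C, 5% CO2. Seeded at 1 × 10⁴ cells/well for 24 h, then compound-treated. MTT added 4 h before the end, formazan dissolved in DMSO, absorbance read at 570 nm. Viability expressed relative to untreated control set as 100%.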

[11] = Thermodynamic aqueous solubility of the compound in water; type: physicochemical; details: read-out: Therm_solubility
[12] = Thermodynamic aqueous solubility of the compound in stimulated intestinal fluid; type: ADME; details: simulated intestinal fluid; read-out: Therm_solubility
[13] = Thermodynamic aqueous solubility of the compound in stimulated gastric fluid; type: ADME; details: simulated gastric fluid; read-out: Therm_solubility
LS180 [14] = test: Induction of P-glycoprotein expression in human LS180 cells at 1 uM by Western blot analysis relative to control; type: cell-based

| Compound | Activity (LS180 [1]) | Activity (LS180 [2]) [%] | viability at 48 h, 10 µM [3] [%] | further results |
| --- | --- | --- | --- | --- |
| O=C(c1ccc(-c2ccccc2)cc1)N1CCc2c([nH]c3ccccc23)C1 | inactive |  |  |  |
| O=C(c1ccc(-c2cccc([N+](=O)[O-])c2)o1)N1CCc2c([nH]c3ccccc23)C1 | inactive |  |  |  |
| c1ccc2c(CN3CCc4c([nH]c5ccccc45)C3)c3ccccc3cc2c1 | inactive |  |  |  |
| c1ccc2c3c([nH]c2c1)CN(Cc1ccncc1)CC3 | inactive |  |  |  |
| C[n+]1ccc2c([nH]c3ccccc32)c1C(=O)c1ccccc1F |  | 79 | 69.8 |  |
| O=C(c1ccccc1)c1nccc2c1[nH]c1ccccc12 |  | 94.6 | 67.5 |  |
| O=C1c2ccc(Cl)cc2-[n+]2ccc3c([nH]c4ccccc43)c21 |  | 57.1 | 66.2 |  |
| Clc1ccc(CN2CCc3c([nH]c4ccccc34)C2)s1 | inactive |  |  |  |
| O=C(c1cnccn1)N1CCc2c([nH]c3ccccc23)C1 | inactive |  |  |  |
| O=C(c1c(F)cccc1Cl)c1nccc2c1[nH]c1ccccc12 |  | 89.6 | 60.1 |  |
| O=C(c1ccc(Br)o1)N1CCc2c([nH]c3ccccc23)C1 | inactive |  |  |  |
| CO[C@H]1/C=C/O[C@@]2(C)Oc3c(C)c(O)c4c(O)c(c(/C=N/N5CCN(C)CC5)c(O)c4c3C2=O)NC(=O)/C(C)=C\C=C\[C@H](C)[C@H](O)[C@@H](C)[C@@H](O)[C@@H](C)[C@H](OC(C)=O)[C@@H]1C |  |  |  | Activity (LS180 [4]): 67.1% |
| Cc1ccsc1C(=O)N1CCc2c([nH]c3ccccc23)C1 | inactive |  |  |  |
| O=C(c1ccccc1Br)c1nccc2c1[nH]c1ccccc12 |  | 105 | 80.3 |  |
| O=C1NCCN1C(=O)N1CCc2c([nH]c3ccccc23)C1 | inactive |  |  |  |
| O=C(c1ccc(C(F)(F)F)cc1)c1nccc2c1[nH]c1ccccc12 |  | 107 | 106 |  |
| O=C1c2cc(Cl)ccc2-[n+]2ccc3c([nH]c4ccccc43)c21 |  | 58.7 | 67.9 |  |
| Cc1ncsc1C(=O)N1CCc2c([nH]c3ccccc23)C1 | inactive |  |  |  |
| O=C1c2ccccc2-[n+]2ccc3c([nH]c4ccccc43)c21.[Cl-] [FASCAPLYSIN CHLORIDE] |  | 57.6 | 57.5 | Activity (LS180 [5]): 39.3%; Activity (LS180 [6]): 42.9%; Activity (LS180 [7]): 34.5%; Activity (LS180 [8]): 43.7%; solubility thermodynamic [9]: > 1500 µg/mL; IC50 [10]: 4 µM; solubility thermodynamic [11]: > 1500 µg/mL; solubility thermodynamic [12]: > 1500 µg/mL; solubility thermodynamic [13]: > 1500 µg/mL |
| O=C(c1cc(Cl)ccc1Cl)c1nccc2c1[nH]c1ccccc12 |  | 103 | 69.6 |  |
| O=C(c1ccc(Cl)c(Cl)c1Cl)c1nccc2c1[nH]c1ccccc12 |  | 104 | 84.9 |  |
| c1ccc2[nH]c(CN3CCc4c([nH]c5ccccc45)C3)nc2c1 | inactive |  |  |  |
| C[n+]1ccc2c([nH]c3ccccc32)c1C(=O)c1ccccc1 |  | 75.2 | 77.5 |  |
| O=C(c1ccc(Cl)cc1Cl)c1nccc2c1[nH]c1ccccc12 |  | 97.3 | 98.8 |  |
| O=C(c1cc(F)c(Cl)cc1Cl)c1nccc2c1[nH]c1ccccc12 |  | 106 | 92.4 |  |

| Compound | Activity (LS180 [1]) | Activity (LS180 [2]) [%] | viability at 48 h, 10 µM [3] [%] | further results |
| --- | --- | --- | --- | --- |
| O=[N+]([O-])c1ccc(CN2CCc3c([nH]c4ccccc34)C2)o1 | inactive |  |  |  |
| O=C(c1ccccc1Cl)c1nccc2c1[nH]c1ccccc12 |  | 105 | 89.4 |  |
| O=C(c1ccccc1F)c1nccc2c1[nH]c1ccccc12 |  | 101 | 98.4 |  |
| Cc1noc(C)c1CN1CCc2c([nH]c3ccccc23)C1 | inactive |  |  |  |
| O=C(c1c[nH]c2ccccc12)c1nccc2c1[nH]c1ccccc12 |  | 99.4 | 78.7 |  |
| O=C1c2cc(F)c(Cl)cc2-[n+]2ccc3c([nH]c4ccccc43)c21 |  | 55.5 | 36.8 |  |
| c1ccc2cc(CN3CCc4c([nH]c5ccccc45)C3)ccc2c1 | inactive |  |  |  |
| C[n+]1ccc2c([nH]c3ccccc32)c1C(=O)c1ccccc1Br.[I-] |  | 70.1 | 69.1 | fold change (FC) (LS180 [14]): 8; Activity (LS180 [5]): 41.8%; Activity (LS180 [6]): 80%; Activity (LS180 [7]): 33.6%; Activity (LS180 [8]): 42.3%; solubility thermodynamic [9]: 800 µg/mL; solubility thermodynamic [11]: 800 µg/mL; solubility thermodynamic [12]: 800 µg/mL; solubility thermodynamic [13]: 800 µg/mL |
| O=C1c2cc(F)c(F)cc2-[n+]2ccc3c([nH]c4ccccc43)c21.[Cl-] |  | 49.6 | 63.5 | fold change (FC) (LS180 [14]): 4; Activity (LS180 [5]): 33.8%; Activity (LS180 [6]): 35.5%; Activity (LS180 [7]): 30.6%; Activity (LS180 [8]): 35.3%; solubility thermodynamic [9]: 80 µg/mL; solubility thermodynamic [11]: > 1500 µg/mL; solubility thermodynamic [12]: < 5 µg/mL; solubility thermodynamic [13]: 80 µg/mL |
| O=C(c1ccc2ccccc2n1)N1CCc2c([nH]c3ccccc23)C1 | inactive |  |  |  |
| O=C(c1ccc(-c2cc(C(F)(F)F)ccc2Cl)o1)N1CCc2c([nH]c3ccccc23)C1 | inactive |  |  |  |
| C[n+]1ccc2c([nH]c3ccccc32)c1C(=O)c1ccc(C(F)(F)F)cc1 |  | 78.5 | 75.7 |  |
| O=C(c1ccc([N+](=O)[O-])s1)N1CCc2c([nH]c3ccccc23)C1 | inactive |  |  |  |
| CN1CCN(C(=O)N2CCc3c([nH]c4ccccc34)C2)CC1 | inactive |  |  |  |
| COc1ccc(C(=O)c2nccc3c2[nH]c2ccccc23)c(OC)c1 |  | 108 | 82.2 |  |
| O=C(N1CCOCC1)N1CCc2c([nH]c3ccccc23)C1 | inactive |  |  |  |
| O=C1c2ccc(Cl)c(Cl)c2-[n+]2ccc3c([nH]c4ccccc43)c21 |  | 57.8 | 57.4 |  |
| O=C1c2c(Cl)cccc2-[n+]2ccc3c([nH]c4ccccc43)c21 |  | 59.2 | 63.4 |  |
| c1ccc2nc(CN3CCc4c([nH]c5ccccc45)C3)ccc2c1 | inactive |  |  |  |
| O=C(c1cc2ccccc2o1)N1CCc2c([nH]c3ccccc23)C1 | inactive |  |  |  |
| O=C(c1cc(F)c(F)cc1Cl)c1nccc2c1[nH]c1ccccc12 |  | 112 | 81.9 |  |
| C[n+]1ccc2c([nH]c3ccccc32)c1C(=O)c1ccccc1Cl |  | 71.4 | 69.7 |  |
| C[n+]1ccc2c([nH]c3ccccc32)c1C(=O)c1c[nH]c2ccccc12 |  | 77.6 | 69.1 |  |
| O=C(c1c[nH]c2ccccc12)N1CCc2c([nH]c3ccccc23)C1 | inactive |  |  |  |
